We go through one compound from ChEMBL document CHEMBL3259723, “Membrane active vancomycin analogues: a strategy to combat bacterial resistance” (J Med Chem, 2014).

For data set [1], the system named is Staphylococcus aureus. Briefly: Bactericidal activity against methicillin-resistant Staphylococcus aureus ATCC 33591 assessed as log10 reduction of bacterial count at 6 times MIC measured over 24 hrs. The format is functional. In outline:
(§1)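 MRSA in yeast-dextrose broth, starting inoculum 1.6 × 10^8 CFU/mL. […] Samples taken at 0, 1, 2, 3, 6 and 24 h, diluted 10-fold serially in saline and plated on yeast-dextrose agar. Colonies counted after 24 h at 37 °C; log10 CFU/mL reported.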

Data set [2] has as its system Staphylococcus aureus. The data set can be described thus: Antibacterial activity against methicillin-resistant Staphylococcus aureus ATCC 33591 assessed as leakage of intracellular potassium ion at 10 uM measured for 10 mins by PBFI-AM dye-based spectrofluorometric analysis relative to control. The format is functional. The method, boiled down:
(§2)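 Mid-log (6 h) cells washed twice and resuspended in 10 mM HEPES pH 7.2 with 0.5% glucose. Signal stabilized 60 s at RT, then 1 μM PBFI-AM added and a 2 min baseline recorded before compound.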

Data set [3] relates to Staphylococcus aureus. The data set can be described thus: Antibacterial activity against methicillin-resistant Staphylococcus aureus ATCC 33591 assessed as induction of membrane depolarization measured at < 3 mins by DiSC3(5) dye-based spectrofluorometric analysis. Format: functional, organism-based. The method, boiled down: (§3)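 Membrane potential assay with DiSC3(5): dye added to cells until maximal uptake, seen as a fluorescence minimum (about 10 min). Compounds then added and depolarization followed as the fluorescence increase over a further 10 min.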

Data set [4] deals with Enterococcus faecium. Briefly: Antibacterial activity against vancomycin-resistant VanA phenotype of Enterococcus faecium ATCC 51559 assessed as induction of cytoplasmic membrane permeabilization at 10 uM measured for 10 mins by propidium iodide uptake assay. The format is functional, organism-based. In outline: (§4)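 Mid-log (6 h) cells harvested at 4 °C, washed and resuspended in PBS pH 7.2. Compound added to cells with 10 μM propidium iodide. Fluorescence (ex 535/em 617 nm) monitored 10 min at RT; the rise in PI fluorescence taken as inner membrane permeabilization.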

A short description of data set [5]: Hemolytic activity in human RBC up to 100 uM after 1 hr. Format: ADME, cell-based. The note with it: erythrocyte. The method, boiled down:
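Incubated 1 h at 37 °C, then centrifuged and supernatant A540 read. % hemolysis calculated against no-compound wells and 1 vol% Triton X-100 wells taken as 100% lysis.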

Data set [6] has as its system Enterococcus faecium. The data set can be described thus: Antibacterial activity against vancomycin-resistant VanA phenotype of Enterococcus faecium ATCC 51559 assessed as induction of membrane depolarization measured at < 3 mins by DiSC3(5) dye-based spectrofluorometric analysis. The format is functional, organism-based. In outline: as §3
Data set [7] deals with Enterococcus faecium. Briefly: Antibacterial activity against vancomycin-resistant VanA phenotype of Enterococcus faecium ATCC 51559 assessed as growth inhibition by broth microdilution method. The format is functional. The method, boiled down: (§5)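 Broth microdilution per CLSI; compounds serially diluted in sterile water, added to bacteria at 10^5 CFU/mL (diluted from 6 h cultures). Incubated at 37 °C, OD600 read. Triplicate wells, experiment done at least twice. Mean OD plotted against concentration and fitted sigmoidally; MIC taken where OD matches the no-bacteria control.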
A general note: Dilution methods test growth across graded concentrations, often in twofold steps.

Data set [8] relates to Enterococcus faecium. Briefly: Potency index, ratio of dalbavancin MIC90 to compound MIC for vancomycin-resistant VanA phenotype of Enterococcus faecium ATCC 51559. Format: functional.
In data set [9] the test system is Staphylococcus aureus. Briefly: Bactericidal activity against methicillin-resistant Staphylococcus aureus ATCC 33591 infected in 90% human whole blood at 3.6 uM after 3 hrs. Format: functional, organism-based. The method, boiled down:
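MRSA (30 μL of 10^6 CFU/mL in 0.9% saline) mixed with compound at 3.6 μM and 270 μL fresh human whole blood. Incubated 3 h at 37 °C.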

Data set [10] deals with Staphylococcus aureus. Briefly: Bactericidal activity against methicillin-resistant Staphylococcus aureus ATCC 33591 assessed as log10 reduction of bacterial count at MIC measured over 24 hrs. Format: functional. In outline: as §1
Data set [11] concerns Enterococcus faecium. The data set can be described thus: Antibacterial activity against vancomycin-resistant VanA phenotype of Enterococcus faecium ATCC 51559 assessed as leakage of intracellular potassium ion at 10 uM measured for 10 mins by PBFI-AM dye-based spectrofluorometric analysis. Format: functional, organism-based. In outline:
as §2

The subject of data set [12] is Enterococcus faecium. Briefly: Antibacterial activity against vancomycin-sensitive Enterococcus faecium ATCC 19634 assessed as growth inhibition by broth microdilution method. The format is functional. In outline:
(§6)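 Broth microdilution per CLSI; compounds serially diluted in autoclaved water. Bacteria grown 6 h in suitable media, diluted to 10⁵ CFU/mL; compound added to bacterial suspension, incubated at 37 °C, OD600 read. Triplicate wells, experiment done at least twice; mean OD versus concentration sigmoidally fitted, MIC taken where OD equals no-bacteria control.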

The subject of data set [13] is Staphylococcus aureus. The data set can be described thus: Antibacterial activity against methicillin-resistant Staphylococcus aureus ATCC 33591 assessed as growth inhibition by broth microdilution method. The format is functional. In outline: as §5
Data set [14] relates to HeLa. Briefly: Cytotoxicity against human HeLa cells assessed as cell survival up to 100 uM after 24 hrs by MTT assay. The format is cell-based. The method, boiled down: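 HeLa cells grown in DMEM with 10% FBS to 70–80% confluency, then exposed to serially diluted compounds for 24 h at 37 °C, 5% CO2. MTT (5 mg/mL solution) added for 3 h, formazan dissolved in DMSO, A570 read. Survival calculated relative to untreated and 10% Triton X-100 controls.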
(Formazan colour is commonly taken as a measure of viable cells.)

Data set [15] deals with Staphylococcus aureus. Briefly: Antibacterial activity against vancomycin-intermediate-resistant Staphylococcus aureus assessed as growth inhibition by broth microdilution method. The format is functional. The method, boiled down: as §5
The subject of data set [16] is Staphylococcus aureus. Briefly: Antibacterial activity against methicillin-resistant Staphylococcus aureus ATCC 33591 assessed as induction of cytoplasmic membrane permeabilization measured within 5 mins by propidium iodide uptake assay. The format is functional, organism-based. The method, boiled down:
as §4

Data set [17] concerns Staphylococcus aureus. The data set can be described thus: Antibacterial activity against methicillin-resistant Staphylococcus aureus ATCC 33591 assessed as growth inhibition measured after 52 serial passages. The format is functional, organism-based. The method, boiled down: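 Serial passage: the MIC assay is run against MRSA, then cells from the one-half-MIC well of the previous assay are harvested and inoculated into fresh yeast-dextrose broth for the next MIC assay after 24 h incubation. Repeated for […] passages; MIC plotted against passage number and fold increase in MIC determined.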

For data set [18], the system named is Staphylococcus aureus. The data set can be described thus: Antibacterial activity against methicillin-sensitive Staphylococcus aureus MTCC 737 assessed as growth inhibition by broth microdilution method. The format is functional. The method, boiled down: as §6

Active and inactive are the calls of the source. The rule behind the calls is not given here.

What is called MIC is the lowest concentration found to suppress growth. Take `CCCCCCCCCCCCCC[N+](C)(C)CCCNC(=O)[C@H]1NC(=O)[C@H]2NC(=O)[C@H](NC(=O)[C@@H]3NC(=O)[C@H](CC(N)=O)NC(=O)[C@H](NC(=O)[C@@H](CC(C)C)NC)[C@H](O)c4ccc(c(Cl)c4)Oc4cc3cc(c4O[C@@H]3O[C@H](CO)[C@@H](O)[C@H](O)[C@H]3O[C@H]3C[C@](C)(N)[C@H](O)[C@H](C)O3)Oc3ccc(cc3Cl)[C@H]2O)c2ccc(O)c(c2)-c2c(O)cc(O)cc21.O=C([O-])C(F)(F)F`: the log10cfu in [1] and in data set [10] was more than 5 each time. Further, the result in data set [2], in data set [4], in data set [9], in [11] and in data set [17] was Active. Besides, the Activity entry in [3] was “Dose-dependent effect”; in data set [5] it was “Non-toxic”; in data set [6], “Dose-dependent effect”; in [14], “Non-toxic”; in data set [16], “Dose-dependent effect”. Also, the MIC stood at 0.7 µM in [7]; 0.12 µM in data set [12]; 0.65 µM in data set [13]; 0.36 µM in data set [15]; 1.25 µM in data set [18]. Also, in data set [8], the Ratio amounted to 25.
